Among the data in ChEMBL document CHEMBL1123866, “Benzimidazole derivatives with atypical antiinflammatory activity” (J Med Chem, 1987) are inhibition in vivo values, retold here.

One test concerns Rattus norvegicus. Nature of the test: Anti-inflammatory activity (% inhibition of paw swelling)in rat adjuvant arthritis model at 25 mg/kg oral dose.
Settings: not given
It is filed as functional. In a few lines: (§1)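 Rats, ten per group, were dosed orally with a suspension in 1% acacia in distilled water, starting immediately after adjuvant injection and then once daily for 14 days in total. Foot volume of the noninjected hind paw was measured by mercury displacement to the lateral malleolus 24 h after the final dose. Percent inhibition of swelling was calculated against untreated arthritic controls.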
On to `CCc1ccc2[nH]c(S(=O)(=O)CC(F)(F)F)nc2c1`, for which the inhibition in vivo at 25 mg/kg is 34%.

For the compound `O=S(=O)(c1nc2cc(Cl)ccc2[nH]1)C(F)(F)C(F)(F)C(F)(F)F`, the inhibition in vivo at 25 mg/kg was determined as 0%.

On to `O=S(=O)(CC(F)(F)F)c1nc2ccccc2[nH]1`, for which the inhibition in vivo at 25 mg/kg worked out at 52%.

For `CC(C)Cc1ccc(C(C)C(=O)O)cc1` (stereo not drawn) [IBUPROFEN], the inhibition in vivo at 25 mg/kg came to 73%.

Regarding `O=S(=O)(CC(F)(F)F)c1nc2cc(C(F)(F)F)ccc2[nH]1`, the inhibition in vivo at 25 mg/kg was determined as 0%.

Regarding `CCCc1ccc2[nH]c(S(=O)(=O)CC(F)(F)F)nc2c1`, the inhibition in vivo at 25 mg/kg stood at 0%.

Consider `Cc1ccc2[nH]c(S(=O)(=O)C(F)(F)C(F)(F)F)nc2c1`, for which the inhibition in vivo at 25 mg/kg is 8%.

In the case of `O=S(=O)(CC(F)(F)F)c1nc2cc(Cl)ccc2[nH]1`, the inhibition in vivo at 25 mg/kg was 28%.

For the compound `CCS(=O)(=O)c1nc2cc(C)ccc2[nH]1`, the inhibition in vivo at 25 mg/kg amounted to 17%.

Take `O=S(=O)(c1nc2cc(Cl)ccc2[nH]1)C(F)(F)C(F)(F)F`: the inhibition in vivo at 25 mg/kg stood at 0%.

For the compound `COC(=O)c1ccc2[nH]c(S(=O)(=O)CC(F)(F)F)nc2c1`, the inhibition in vivo at 25 mg/kg turned out to be 11%.

As to `O=S(=O)(CC(F)(F)F)c1nc2cc(F)ccc2[nH]1`, the inhibition in vivo at 25 mg/kg is 43%.

As for `Cc1cc2[nH]c(S(=O)(=O)CC(F)(F)F)nc2cc1F`, the inhibition in vivo at 25 mg/kg was determined as 44%.

In the case of `Cc1ccc2[nH]c(S(=O)(=O)CC(F)(F)F)nc2c1`, the inhibition in vivo at 25 mg/kg turned out to be 52%.

As to `O=S(=O)(CC(F)(F)F)c1nc2cc(Cl)c(Cl)cc2[nH]1`, the inhibition in vivo at 25 mg/kg turned out to be 24%.

Take `Cc1cc2nc(S(=O)(=O)CC(F)(F)F)[nH]c2cc1C`: the inhibition in vivo at 25 mg/kg stood at 18%.

For another test, the system named is Rattus norvegicus. Nature of the test: Antiinflammatory activity was evaluated for the compound in rat adjuvant arthritis model and the percent of inhibition was determined at 50 mg/kg dose administered orally. The settings on record: route oral. It is filed as functional. In outline:
as §1
Regarding `Cc1ccc2[nH]c(S(=O)(=O)CC(F)(F)F)nc2c1`, the inhibition in vivo at 50 mg/kg turned out to be 72%.

The test system of the next test is Rattus norvegicus. Nature of the test: Antiinflammatory activity was evaluated for the compound in rat adjuvant arthritis model and the percent of inhibition was determined at 1 mg/kg dose administered orally. The settings on record: po, read-out: Inhibition.
In the case of `COc1ccc2c(c1)c(CC(=O)O)c(C)n2C(=O)c1ccc(Cl)cc1` [INDOMETHACIN], the inhibition in vivo at 1 mg/kg turned out to be 69%.
